Consider seven compounds from ChEMBL document CHEMBL2321808, “Synthesis and preliminary evaluation in tumor bearing mice of new (18)F-labeled arylsulfone matrix metalloproteinase inhibitors as tracers for positron emission tomography” (J Med Chem, 2013).

The source made the active and inactive calls. The rule behind the calls is not given here.

The target of one data set is Albumin (Homo sapiens, UniProt P02768). The experiment in a line: Binding affinity to human serum albumin by 19F NMR titration assay. It counts as ADME. Summed up:
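19F NMR at 310.0 K; ligand at 1.0 mM final (dissolved in DMSO, brought to volume with PBS pH 7.4 containing 10% D2O), TFA as chemical-shift reference. Fatty-acid-free human serum albumin added stepwise (0.36 mM aliquots in PBS or solid) up to protein:ligand 3:1; scans raised from 64 to 16 384 along the titration.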

For data set [1], the system named is Mus musculus. The experiment in a line: In vivo binding affinity to MMP-9 in human U87MG tumor xenografted in mouse assessed as MMP-9 level after 12 hrs by PET scanning followed by gelatin zymography. It counts as functional, organism-based. Conditions: tested as the 18F-labelled form. Summed up:
(§1)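 Xenograft tumors excised within 12 h after PET, frozen at −80 °C, ground, and lysed in 1% Triton X-100. Supernatant run on 10% SDS-PAGE containing 0.1% gelatin. Gel renatured in 2.5% Triton X-100, then developed 24 h at 37 °C in 50 mM Tris-HCl pH 7.4, 10 mM CaCl2, 0.5 μM ZnCl2, and stained with Coomassie. MMP-2 read at 72 kDa, MMP-9 at 92 kDa.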
A general note: Xenograft models place foreign cells or tissue in a host animal.

The target of the next data set is Collagenase 3 (Homo sapiens, UniProt P45452). The experiment in a line: Inhibition of MMP-13 (unknown origin) using Mca-Lys-Pro-Leu-Gly-Leu-Dap(Dnp)-Ala-Arg-NH2 as substrate after 4 hrs by fluorometric assay. The method, boiled down: (§2)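 Fluorogenic substrate added at 2 μM final. Fluorescence (ex 325/em 395 nm) read every 15 s for 20 min. Run in triplicate. IC50 from vi/v0 = 1/(1 + [I]/IC50); Ki also derived.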

In data set [2] the target is Matrix metalloproteinase-14 (Homo sapiens, UniProt P50281). The experiment in a line: Inhibition of human recombinant MMP-14 catalytic domain using Mca-Lys-Pro-Leu-Gly-Leu-Dap(Dnp)-Ala-Arg-NH2 as substrate after 4 hrs by fluorometric assay. The method, boiled down:
as §2

Data set [3] deals with 72 kDa type IV collagenase (Homo sapiens, UniProt P08253). The experiment in a line: Inhibition of MMP-2 (unknown origin) using Mca-Lys-Pro-Leu-Gly-Leu-Dap(Dnp)-Ala-Arg-NH2 as substrate after 4 hrs by fluorometric assay. Summed up:
as §2

Data set [4] concerns Mus musculus. The experiment in a line: In vivo inhibition of MMP in CD1 nude mouse xenografted with human U87MG cells at 7.4 MBq after 100 mins by PET imaging analysis in presence of ilomastat. It counts as functional, organism-based. Set-up: dose or concentration left out as unconfirmed. Conditions: U-87MG ATCC, tested as the 18F-labelled form. Summed up:
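U-87 MG xenografted female CD1 nude mice received ilomastat i.p. at 40–160 mg/kg, 30 min before iv tracer (~7.4 MBq). Static 30-min PET acquired 100 min post-injection. %ID/g measured over whole tumor, rim and core.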

The target of data set [5] is Macrophage metalloelastase (Homo sapiens, UniProt P39900). The experiment in a line: Inhibition of MMP-12 (unknown origin) using Mca-Lys-Pro-Leu-Gly-Leu-Dap(Dnp)-Ala-Arg-NH2 as substrate after 4 hrs by fluorometric assay. Summed up: as §2
Sequence of Macrophage metalloelastase (P39900 whole entry): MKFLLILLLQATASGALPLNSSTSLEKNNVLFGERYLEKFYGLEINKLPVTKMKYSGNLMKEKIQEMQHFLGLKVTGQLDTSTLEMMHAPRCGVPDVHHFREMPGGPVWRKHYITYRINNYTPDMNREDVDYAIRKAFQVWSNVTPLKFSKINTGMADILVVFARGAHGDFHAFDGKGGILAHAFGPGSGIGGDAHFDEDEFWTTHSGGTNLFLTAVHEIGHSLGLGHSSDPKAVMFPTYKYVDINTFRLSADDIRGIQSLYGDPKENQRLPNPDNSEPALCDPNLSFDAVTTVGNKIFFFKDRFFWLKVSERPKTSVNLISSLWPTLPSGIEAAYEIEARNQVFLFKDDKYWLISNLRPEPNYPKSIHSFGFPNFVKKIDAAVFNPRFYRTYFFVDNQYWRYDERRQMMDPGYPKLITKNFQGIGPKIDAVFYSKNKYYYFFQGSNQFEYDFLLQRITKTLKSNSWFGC
The target in data set [6] is Matrix metalloproteinase-9 (Homo sapiens, UniProt P14780). The experiment in a line: Inhibition of MMP-9 (unknown origin) using Mca-Lys-Pro-Leu-Gly-Leu-Dap(Dnp)-Ala-Arg-NH2 as substrate after 4 hrs by fluorometric assay. The method, boiled down: as §2
Sequence of Matrix metalloproteinase-9 (P14780 whole entry): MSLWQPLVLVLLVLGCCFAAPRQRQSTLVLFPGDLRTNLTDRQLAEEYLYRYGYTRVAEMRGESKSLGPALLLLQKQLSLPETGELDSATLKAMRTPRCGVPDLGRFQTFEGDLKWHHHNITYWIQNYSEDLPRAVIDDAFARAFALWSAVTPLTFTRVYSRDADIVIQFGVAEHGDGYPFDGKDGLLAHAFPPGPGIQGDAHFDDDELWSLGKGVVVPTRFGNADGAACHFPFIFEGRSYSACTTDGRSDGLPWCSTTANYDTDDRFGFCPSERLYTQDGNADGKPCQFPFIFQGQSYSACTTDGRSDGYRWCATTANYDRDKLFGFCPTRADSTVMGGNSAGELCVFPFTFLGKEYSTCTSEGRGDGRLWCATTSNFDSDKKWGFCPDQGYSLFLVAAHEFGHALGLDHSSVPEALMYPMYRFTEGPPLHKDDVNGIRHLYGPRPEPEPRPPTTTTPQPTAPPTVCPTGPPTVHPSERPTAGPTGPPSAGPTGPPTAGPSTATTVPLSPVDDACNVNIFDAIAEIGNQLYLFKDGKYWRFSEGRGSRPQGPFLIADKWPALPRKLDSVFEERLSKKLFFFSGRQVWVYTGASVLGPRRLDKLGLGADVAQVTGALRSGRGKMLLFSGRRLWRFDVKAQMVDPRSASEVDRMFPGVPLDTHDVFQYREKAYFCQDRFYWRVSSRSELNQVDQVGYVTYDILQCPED
In the next data set the target is Stromelysin-1 (Homo sapiens, UniProt P08254). The experiment in a line: Inhibition of MMP-3 (unknown origin) using Mca-Arg-Pro-Lys-Pro-Val-Glu-Nva-Trp-Arg-Lys-(Dnp)-NH2 as substrate after 4 hrs by fluorometric assay. Summed up:
as §2

The subject of data set [7] is Mus musculus. The experiment in a line: In vivo binding affinity to MMP-2 in human U87MG tumor xenografted in mouse assessed as MMP-2 level after 12 hrs by PET scanning followed by gelatin zymography. It counts as functional, organism-based. Conditions: tested as the 18F-labelled form. Summed up:
as §1

A further data set deals with T1, Interstitial collagenase (Homo sapiens, UniProt P03956).
T1 sequence (P03956 whole entry): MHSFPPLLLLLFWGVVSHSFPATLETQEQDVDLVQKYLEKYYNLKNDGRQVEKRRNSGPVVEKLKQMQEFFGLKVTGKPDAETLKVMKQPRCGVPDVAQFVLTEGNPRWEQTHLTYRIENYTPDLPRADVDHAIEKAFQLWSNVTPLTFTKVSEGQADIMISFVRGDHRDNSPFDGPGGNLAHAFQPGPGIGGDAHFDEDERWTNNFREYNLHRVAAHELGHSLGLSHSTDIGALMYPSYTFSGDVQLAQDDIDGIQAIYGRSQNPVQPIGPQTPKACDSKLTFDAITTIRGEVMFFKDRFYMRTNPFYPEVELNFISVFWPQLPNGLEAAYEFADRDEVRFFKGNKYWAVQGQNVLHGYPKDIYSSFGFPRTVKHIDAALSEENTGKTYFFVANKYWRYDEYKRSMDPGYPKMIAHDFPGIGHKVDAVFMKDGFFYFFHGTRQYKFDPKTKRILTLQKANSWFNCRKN
The experiment in a line: Inhibition of MMP-1 (unknown origin) using Mca-Lys-Pro-Leu-Gly-Leu-Dap(Dnp)-Ala-Arg-NH2 as substrate after 4 hrs by fluorometric assay. The method, boiled down: as §2

The test system of data set [8] is Mus musculus. The experiment in a line: Biodistribution in CD1 nude mouse small intestine at 7.4 MBq, iv after 140 mins by PET imaging analysis. It counts as ADME, organism-based. To be noted: in vivo. The method, boiled down: (§3)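 Healthy CD1 nude mice, 6–8 weeks, 2–3 per tracer, anesthetized with isoflurane. Tail-vein injection via catheter in PBS, with residual syringe dose checked. Dynamic PET from injection to 2.5 h, 3D EM reconstruction, no attenuation or scatter correction, phantom-calibrated. Manual ROIs on organs; decay-corrected uptake expressed as % ID/g.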

For data set [9], the system named is Mus musculus. The experiment in a line: Biodistribution in CD1 nude mouse small intestine at 7.4 MBq, iv after 10 mins by PET imaging analysis. It counts as ADME, organism-based. Conditions: in vivo. Summed up:
(§4)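 Healthy CD1 nude mice, 6–8 weeks old (n = 2–3 per tracer), under isoflurane anesthesia. Tracer given by tail-vein catheter, ~7.4 MBq in 0.15–0.30 mL PBS. Dynamic PET from injection to 2.5 h. Organ ROIs drawn and counts calibrated against an [18F]fluoride phantom. Uptake decay-corrected and expressed as %ID/g.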

For data set [10], the system named is Liver. The experiment in a line: Biodistribution in CD1 nude mouse liver at 7.4 MBq, iv after 45 mins by PET imaging analysis. It counts as ADME, organism-based. To be noted: in vivo, 0.75 h. The method, boiled down:
as §3

Data set [11] relates to Liver. The experiment in a line: Biodistribution in CD1 nude mouse liver at 7.4 MBq, iv after 10 mins by PET imaging analysis. Conditions: in vivo. It counts as ADME, organism-based. The method, boiled down: as §4
Data set [12] in a line: Drug uptake in small tumor in CD1 nude mouse xenografted with human U87MG cells assessed as uniform distribution at 7.4 MBq after 45 mins by PET imaging analysis. It counts as ADME, Neoplasm, U-87MG ATCC. To be noted: in vivo, 0.75 h.
Data set [13] in a line: Drug uptake in tumor in CD1 nude mouse xenografted with human U87MG cells at 7.4 MBq after 45 mins by PET imaging analysis. It counts as ADME, Neoplasm, U-87MG ATCC. Conditions: in vivo, 0.75 h.
Data set [14] is described as follows: Drug uptake in large tumor in CD1 nude mouse xenografted with human U87MG cells assessed as accumulation within the rim at 7.4 MBq after 45 mins by PET imaging analysis. It counts as ADME, Neoplasm, U-87MG ATCC. To be noted: in vivo, 0.75 h.
Data set [15] in a line: Drug uptake in tumor in […] CD1 nude mouse xenografted with human U87MG cells after 100 mins by PET imaging analysis. It counts as ADME, organism-based, Neoplasm, U-87MG ATCC. Conditions: in vivo.
Data set [16] in a line: Drug uptake in tumor in CD1 nude mouse xenografted with human U87MG cells at 7.4 MBq after 100 mins by PET imaging analysis. It counts as ADME, Neoplasm, U-87MG ATCC. To be noted: in vivo.
Data set [17] is described as follows: Drug uptake in small tumor in CD1 nude mouse xenografted with human U87MG cells assessed as uniform distribution at 7.4 MBq after 100 mins by PET imaging analysis. It counts as ADME, Neoplasm, U-87MG ATCC. To be noted: in vivo.
A short description of data set [18]: Drug uptake in tumor in […] CD1 nude mouse xenografted with human U87MG cells after 10 mins by PET imaging analysis. It counts as ADME, organism-based, Neoplasm, U-87MG ATCC. Conditions: read-out: Drug uptake.
Data set [19] can be described thus: Drug uptake in large tumor in CD1 nude mouse xenografted with human U87MG cells assessed as accumulation within the rim at 7.4 MBq after 100 mins by PET imaging analysis. Conditions: in vivo. It counts as ADME, Neoplasm, U-87MG ATCC.

Sequence of 72 kDa type IV collagenase (P08253 whole entry): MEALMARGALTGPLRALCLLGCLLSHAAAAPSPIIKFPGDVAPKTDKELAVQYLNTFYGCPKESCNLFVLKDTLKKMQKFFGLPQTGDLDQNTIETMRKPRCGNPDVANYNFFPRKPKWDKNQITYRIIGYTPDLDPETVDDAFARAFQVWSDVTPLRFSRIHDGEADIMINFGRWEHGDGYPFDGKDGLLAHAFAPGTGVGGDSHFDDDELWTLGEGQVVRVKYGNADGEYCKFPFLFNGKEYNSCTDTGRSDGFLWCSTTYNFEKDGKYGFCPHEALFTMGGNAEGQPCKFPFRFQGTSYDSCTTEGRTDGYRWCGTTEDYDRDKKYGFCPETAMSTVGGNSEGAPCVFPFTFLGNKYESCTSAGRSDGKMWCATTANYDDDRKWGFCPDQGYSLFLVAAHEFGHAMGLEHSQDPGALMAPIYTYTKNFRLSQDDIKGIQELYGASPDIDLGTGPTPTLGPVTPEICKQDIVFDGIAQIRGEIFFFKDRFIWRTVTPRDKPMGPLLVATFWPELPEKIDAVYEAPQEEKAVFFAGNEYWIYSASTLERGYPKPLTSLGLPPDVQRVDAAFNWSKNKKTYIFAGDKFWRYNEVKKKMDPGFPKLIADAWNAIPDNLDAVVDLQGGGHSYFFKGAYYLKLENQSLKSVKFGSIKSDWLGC
Sequence of Stromelysin-1 (P08254 whole entry): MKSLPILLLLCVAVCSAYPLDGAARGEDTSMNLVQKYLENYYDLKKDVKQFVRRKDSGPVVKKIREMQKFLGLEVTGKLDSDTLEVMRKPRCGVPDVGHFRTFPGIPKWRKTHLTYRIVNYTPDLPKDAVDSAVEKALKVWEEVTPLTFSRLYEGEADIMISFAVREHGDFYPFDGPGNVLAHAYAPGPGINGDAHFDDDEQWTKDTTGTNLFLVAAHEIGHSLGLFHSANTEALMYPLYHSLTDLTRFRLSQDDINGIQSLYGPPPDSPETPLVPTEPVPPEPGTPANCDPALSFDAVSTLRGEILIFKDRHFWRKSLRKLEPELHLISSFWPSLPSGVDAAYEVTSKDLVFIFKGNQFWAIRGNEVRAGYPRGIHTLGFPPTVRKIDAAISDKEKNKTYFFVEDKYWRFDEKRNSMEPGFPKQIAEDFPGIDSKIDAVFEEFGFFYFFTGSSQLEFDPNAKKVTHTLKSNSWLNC
Sequence of Albumin (P02768 whole entry): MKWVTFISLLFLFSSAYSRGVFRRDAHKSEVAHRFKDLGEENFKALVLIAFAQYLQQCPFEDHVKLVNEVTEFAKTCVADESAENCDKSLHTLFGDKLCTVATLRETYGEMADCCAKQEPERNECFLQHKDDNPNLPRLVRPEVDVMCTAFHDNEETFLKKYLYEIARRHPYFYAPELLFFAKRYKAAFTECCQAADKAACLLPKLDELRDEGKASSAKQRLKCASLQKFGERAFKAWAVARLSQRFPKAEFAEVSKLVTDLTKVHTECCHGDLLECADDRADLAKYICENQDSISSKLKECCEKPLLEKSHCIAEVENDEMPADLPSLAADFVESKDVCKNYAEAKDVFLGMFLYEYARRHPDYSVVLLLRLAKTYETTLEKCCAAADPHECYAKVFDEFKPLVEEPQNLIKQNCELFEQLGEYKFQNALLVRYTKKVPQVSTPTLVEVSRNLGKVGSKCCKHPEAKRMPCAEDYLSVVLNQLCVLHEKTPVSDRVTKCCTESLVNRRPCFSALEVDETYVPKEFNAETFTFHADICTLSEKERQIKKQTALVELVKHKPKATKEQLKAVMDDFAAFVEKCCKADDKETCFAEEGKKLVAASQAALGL

Turning to `O=C(O)Cc1ccccc1S(=O)(=O)c1ccc(-c2ccc(OCCF)cc2)cc1`, binding on Albumin was characterised by a dissociation constant (Kd) of 140000 nM. Besides, the result in the data set with Mus musculus [1] and with Mus musculus [7] was Active. Moreover, the IC50 (in general, the point on the concentration scale where inhibition reaches its midpoint) came to 22 nM against Collagenase 3; 1600 nM in [2]; 16 nM in data set [3]; 44 nM in data set [5]; 107 nM in data set [6]; 7100 nM on Stromelysin-1. Further, the IC50 on Interstitial collagenase was 18500 nM. Besides, in the data set on Mus musculus [4], the inhibition entry was “Active”.

On to `O=C(O)Cc1ccccc1S(=O)(=O)c1ccc(-c2ccc(NC(=O)C[18F])cc2)cc1`, for which the Drug uptake with Mus musculus [8] was 12.4 % ID/g; with Mus musculus [9], 2.4 % ID/g; with Liver [10], 6.1 % ID/g; in the data set on Liver [11] it was 11%.

For the compound `O=C(O)Cc1ccccc1S(=O)(=O)c1ccc(-c2ccc(NC(=O)CF)cc2)cc1`, the affinity on Albumin, expressed as Kd, was 10000 nM. Further, the IC50 came out at 220 nM against Collagenase 3; 4600 nM in data set [2]; 61 nM in [3]; 500 nM in data set [5]; 1500 nM in data set [6]; 6800 nM at Stromelysin-1. On Interstitial collagenase, the IC50 is 6100 nM.

Regarding `CC(C)(C)OC(=O)Cc1ccccc1S(=O)(=O)c1ccc(-c2ccc(OCC[18F])cc2)cc1`, the Drug uptake with Mus musculus [9] was 4.1 % ID/g; with Liver [11], 21.6 % ID/g.

Regarding `O=C(O)Cc1ccccc1S(=O)(=O)c1ccc(-c2ccc(F)cc2)cc1`, the IC50 against Collagenase 3 is 386 nM; in data set [2], 4800 nM; in data set [3] it was 230 nM; in [5] it was 400 nM; in data set [6], 3600 nM; at Stromelysin-1, 67000 nM. For the same compound, at Interstitial collagenase, the half-maximal inhibitory concentration (IC50) was 11500 nM.

Consider `OC[C@H]1OC(O)[C@H]([18F])[C@@H](O)[C@@H]1O` (some centres undefined) [FLUDEOXYGLUCOSE F 18], for which the values for the Drug uptake entry in data set [12], in data set [13] and in data set [14] were “Active”, 4.39 % ID/g and “Active”, respectively.

Regarding `O=C(O)Cc1ccccc1S(=O)(=O)c1ccc(-c2ccc(OCC[18F])cc2)cc1`, the Drug uptake in [15] was 1.7 % ID/g; in the data set with Mus musculus [8], 13.1 % ID/g; in [16], 1.4 % ID/g; in [17], “Active”; with Mus musculus [9], 2.5 % ID/g; with Liver [10], 8.5 % ID/g. In addition, the results for the Drug uptake (with Liver [11]; in data set [19]) were 11.2 % ID/g and “Active”, respectively. In data set [18], the tissue uptake at 10 min is 1.1 %ID/g.
